Compound activity from PubChem.
SKN-1 inh: suppressors of acrylamide-induced Pgst-4::GFP reporter in worms, primary screen, SKN-1 inhibitor project, whole organism, uHTS, GFP/RFP fluorescence ratio, strain VP596 | C. elegans VP596 Pgst-4::GFP/RFP ratio, 24 h | inhibition, % at 21.8 µM | 360,000 compounds, 0.49% hits | AID 624304, 2012;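 active means interference check ratio from 0.5 to 1.5 plus GFP to RFP signal ratio inhibition reaching or exceeding a fixed threshold, cut at about 30% in these data, passing the limit was not always enough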
Tn7 DDE FP: inhibitors of Tn7 peptide binding to fibrin DD(E), primary screen, biochemical, fluorescence polarization, human fibrin, Tn7 probe; 370,000 compounds, 0.13% hits; inhibition, % at 8.3 µM; AID 720508, 2013; FP displacement of FITC-Tn7 peptide from fibrin DD(E); 0% = median of compound wells per plate;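 active means inhibition above the mean of compounds falling within the control limits plus 3 SD of them, cut at about 14% in these data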;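 further: 0% = plate median of compound wells and 100% = 10 µM Aha-Tn7 peptide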
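Also added: labelled Tn7 tracer, 0.1 µM; Assay system: human fibrin DD(E) protein; Amount: 2 µM fibrin DD(E); Schedule: 10 min compound pre-incubation, 3 h probe incubation at room temperature; Repeats: one replicate per compound; Read-out basis: percent inhibition; Measured by: fluorescence polarization of the labelled Tn7 tracer.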
Tn6 DDE FP: inhibitors of Tn6 peptide binding to fibrin DD(E), primary screen, biochemical, fluorescence polarization, human fibrin, Tn6 probe | Fibrinogen beta chain (Homo sapiens), P02675 | Fibrin DD(E) TRITC-Tn6 fluorescence polarization displacement | inhibition, % at 8.3 µM | 370,000 compounds, 0.21% hits | AID 720509, 2013;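 active means inhibition above a per-campaign cutoff: mean of compounds within control limits plus 3 SD, cut at about 15% in these data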;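 further: 0% = median of all compound wells on the plate and 100% = blocking peptide control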
MT1-MMP act inh: blockers of MT1-MMP proenzyme processing, primary screen, HT1080 RFP-PRO-GFP cells, GFP/RFP fluorescence | 360,000 compounds, 0.061% hits | GFP/RFP ratio change, % at 20 µM | GFP/RFP ratio fluorescence, overnight; percent of plate control window, DMSO zero | AID 651647, 2012;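 active means GFP/RFP ratio change of at least 30% with cell ATP level not reduced by more than half and red fluorescence within 50% of control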
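Assay system: HT1080 cells carrying an RFP-PRO-GFP reporter | Dosing: Single dose of 20 µM compound, 1% DMSO final | Incubation: Cells overnight before dosing, compound overnight, 37 °C, 5% CO2 | Evaluation: GFP/RFP fluorescence ratio | Control set: DMSO and RFP-L50D-GFP cell wells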
Neddyl block: inhibitors of cullin neddylation, primary screen, biochemical, TR-FRET, uHTS, NAE and Ubc12; NEDD8-conjugating enzyme Ubc12 (Homo sapiens) + NEDD8-activating enzyme E1 regulatory …; calls only at 25 µM; AID 651699, 2012; 360,000 compounds, 0.58% hits; in the data active means inhibition above about 36%
proKLK7 act: proKLK7 zymogen activators, primary screen, biochemical, fluorescence intensity. activation, % at 7 µM. 370,000 compounds, 0.9% hits. AID 652039, 2013. purified proKLK7, EDANS-DABCYL substrate fluorescence; 100% is mature enzyme control, 0% vehicle;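 active means activation above the mean of all tested compounds plus 3 SD, computed per campaign excluding outliers beyond control limits, cut at about 13% in these data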
Target sequence (P49862 whole entry, looked up): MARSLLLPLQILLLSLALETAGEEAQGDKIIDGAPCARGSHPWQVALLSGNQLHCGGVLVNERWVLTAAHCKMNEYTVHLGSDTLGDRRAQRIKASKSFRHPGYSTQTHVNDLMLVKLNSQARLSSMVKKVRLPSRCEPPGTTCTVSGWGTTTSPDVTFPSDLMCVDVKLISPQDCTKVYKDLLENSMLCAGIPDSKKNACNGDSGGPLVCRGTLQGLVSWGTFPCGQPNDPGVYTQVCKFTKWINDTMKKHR
Neddyl inh conf: blockade of NEDD8 conjugation to cullin – biochemical, TR-FRET, single concentration, confirmation. 1,800 compounds, 13% hits. shares compounds with Neddyl block. TR-FRET cullin neddylation biochemical assay. calls only at 25 µM; in the data active means inhibition above about 40%;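 further: neddylation substrate is the cullin 1 ring ligase complex with SKP2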
An asterisk follows results filed as active; i = inactive; / = not tested or not shown; + = active, no number. Compounds with a hit are over-represented: about 2.2% of the library has one in this group of screens.

SMILES	SKN-1 inh	Tn7 DDE FP	Tn6 DDE FP	MT1-MMP act inh	Neddyl block	proKLK7 act	Neddyl inh conf
CCCc1cc(-n2ccnc2C)n2c(nc3ccccc32)c1C#N	1.6	-1.0	5.3	1.2	+	2.6	i
Cn1c(=O)c(-c2ccccc2)nc2ccccc21	12.2	2.2	9.2	1.3	+	1.2	+
N/C(=N\OC(=O)c1ccc2c(c1)OCO2)c1ccc([N+](=O)[O-])cc1	4.1	-3.9	6.2	2.6	i	0.2	/
COc1ccc(/C=C/c2ccncc2)cc1OC	10.7	7.6	3.8	1.6	i	8.5	/
COC(=O)c1[nH]c2cccc(OC)c2c1NC(=O)CN1CCN(c2cccc(OC)c2)C(C)C1 (stereo unspecified)	4.1	4.5	4.0	-6.4	+	-3.5	/
COc1ccccc1N(CC(=O)Nc1ccc(F)c(F)c1)S(C)(=O)=O	19.7	-1.6	4.0	2.1	i	0.3	/
COc1ccc(C2CC(c3ccccc3)Nc3nc(NC(=O)c4ccco4)nn32)cc1 (stereo unspecified)	-12.2	-2.8	0.5	-6.2	+	-3.4	i
O=C(Nc1ccc(S(=O)(=O)N2CCOCC2)cc1)c1ccc([N+](=O)[O-])o1	18.3	0.2	-3.7	2.3	i	0.2	/
CCc1ccc(/C=N/NC(=O)c2cc(C3CC3)nc3ccc(Br)cc23)s1	-0.8	0.5	0.2	13.3	i	-0.4	/
CCc1nnc(NC(=O)CSc2nnc(-c3ccccc3O)n2-c2ccc(C)cc2C)s1	19.7	-3.8	7.0	-8.2	+	-0.1	i
Cc1nn(C)cc1C(C)NC(=O)c1cc(COc2cccc3cnccc23)on1 (stereo unspecified)	11.1	3.6	5.3	-4.1	+	7.2	+
O=c1c(Cl)c(N/N=C/c2ccc(Cl)cc2)cnn1-c1ccccc1	10.1	2.4	-2.8	-4.3	+	-7.4	i
CC(C)c1ccc(/C=C/C(=O)NC(=S)Nc2ccc(CN3CCOCC3)cc2)cc1	7.4	-4.7	0.8	-7.2	+	-0.3	i
CCOC(=O)N1CCC(NC(=O)CSCc2nc(-c3ccc(C)cc3)oc2C)CC1	1.2	5.3	4.8	2.9	i	-0.1	/
O=S(=O)(Nc1nc2ccccc2nc1Cl)c1ccc2c(c1)OCCO2	-9.6	2.2	0.0	0.6	i	0.7	/
CCNC(=S)N(CCN(C)C)Cc1cc2cc(OCC)ccc2[nH]c1=O	-0.2	4.2	0.6	-1.0	+	6.8	i
CC1=C(C(=O)Nc2ccccc2)C(c2ccncc2)n2nnnc2N1 (stereo unspecified)	-38.8	5.9	6.8	-1.4	i	-0.7	/
Cc1ccc(-c2csc3ncnc(SCC(=O)NCc4ccc5c(c4)OCO5)c23)cc1	9.8	-4.2	5.3	-7.8	i	-0.1	/
CCN(CCCC(=O)c1ccc(F)cc1)CCc1ccccc1	-3.6	-3.8	5.2	1.5	i	-0.5	/
CC(CC(=O)Nc1ccc2c(c1)c(=O)n(C)n2-c1ccccc1F)c1ccccc1 (stereo unspecified)	2.4	-2.7	-3.4	-3.3	/	-4.1	/
CC(C)c1ccc[n+](-c2nc([O-])sc2C=O)c1	-15.2	9.2	-9.5	1.8	i	0.5	/
Cc1cc(=O)oc2c(C)c(OCC(=O)N3CC[C@@]4(O)CCCC[C@H]4C3)ccc12	-3.3	-2.4	-0.5	-0.3	+	-0.4	i
COC(=O)c1[nH]c2cccc(OC)c2c1NC(=O)CCN1CCC(C)CC1	9.4	-2.4	-1.7	-2.9	/	2.5	/
CCOC(=O)c1[nH]c2ccc(F)cc2c1NC(=O)CN1CCN(C/C=C/c2ccccc2)CC1	15.9	-6.1	-3.0	11.5	+	-0.3	i
COc1ccc(OC)c(NC=C2C(=O)OC3(CCCCC3)OC2=O)c1	-4.7	-5.3	-0.8	-1.7	+	-18.7	i
SMILES	SKN-1 inh	Tn7 DDE FP	Tn6 DDE FP	MT1-MMP act inh	Neddyl block	proKLK7 act	Neddyl inh conf
O=C(c1ccc(F)c(S(=O)(=O)N2CCOCC2)c1)N(c1ccccc1)c1ccccn1	-3.7	-2.5	-5.3	-3.6	i	0.3	/
CCCN1C2CCCC1CC(NC(=O)c1ccc(F)cc1)C2 (stereo unspecified)	56.3*	-4.3	-4.0	0.3	i	0.1	/
CCN1CCN(C(=O)C2c3cc(OC)c(OC)cc3C(=O)N(C)C2c2ccc(SC)cc2)CC1 (stereo unspecified)	-14.2	-2.2	3.1	-1.7	i	-0.2	/
S=C(Nc1ccccc1Cl)N(Cc1cccnc1)Cc1ccco1	6.5	2.8	5.7	-1.6	i	0.3	/
CC(=O)Nc1ccc(S(=O)(=O)N(C)CC(=O)NNC(=O)c2cccs2)cc1	41.6*	-3.6	-5.2	-3.1	i	0.4	/
COc1ccc(-c2cc(C(=O)Nc3ccccc3SC)no2)cc1OC	3.7	-4.4	3.1	1.9	+	-0.2	i
CN(C)CCN(Cc1cc2cc3c(cc2[nH]c1=O)OCO3)C(=S)NCc1ccco1	5.8	5.3	0.5	5.7	+	1.8	i
CC1Cn2c(nnc2-c2cc3ccccc3cc2O)S1 (stereo unspecified)	-2.8	0.6	-2.5	7.2	+	-73.3	i
O=c1ccc(/C=C/c2ccccc2)nn1Cc1ccc(F)cc1	2.8	-7.9	0.5	-0.3	+	-3.5	i
Cc1cc(C)n2nc(SCC(=O)Nc3c(C)n(C)n(-c4ccccc4)c3=O)nc2n1	-2.7	-9.4	-9.2	0.4	i	0.2	/
COc1cc(O)cc(/C=C/c2ccccc2)c1	4.9	-0.9	-2.5	3.6	+	-0.2	+
CN=C1S/C(=C/c2cn(CC(=O)OC)c3ccccc23)C(=O)N1C	12.3	-0.1	-11.1	-7.9	i	0.3	/
O=[N+]([O-])c1ccc(CSc2ncnc3ccccc23)cc1	26.8	-0.7	-5.3	-11.3	i	-0.4	/
CCc1ccccc1NS(=O)(=O)c1cccc2nsnc12	-3.2	-6.1	-1.6	2.9	i	0.2	/
Oc1ccccc1/C=N/NC(=S)NCCc1ccccc1	-1.2	0.3	3.3	-0.7	+	-58.2	i
